# Assay results gathered from unrelated publications.
# Each line is one published result; the experiments were not run side by side.
# Target: 5-hydroxytryptamine receptor 2A (HTR2A, Homo sapiens, UniProt P28223)
SMILES,test,setting,endpoint,value
COc1cc2c3c(c1OC)-c1cc4c(cc1CC3N(C)CC2)OCO4 (centres unmarked),"calcium signal, antagonist",,Kb,830 nM
NCCc1c[nH]c2ccc(F)cc12,"ligand displacement, radioligand",,Ki,3910 nM
c1ccc2c(C3CCNCC3)noc2c1,"ligand displacement, radioligand",cell membranes,Ki,271 nM
CN(C)CCc1c[nH]c2ccccc12,cell-free assay,,Ki,1510 nM
COc1ccccc1N1CCN(CCN(C(=O)C2CCCCC2)c2ccccn2)CC1,"ligand displacement, radioligand",cell membranes,Ki,331 nM
COc1cc2c3c(c1OC)-c1ccccc1C[C@H]3N(C)CC2,"ligand displacement, radioligand",cell membranes,Ki,150 nM
Cc1[nH]c2ccccc2c1CCN,"ligand displacement, radioligand",,Ki,7770 nM
C[C@H](N)Cn1ccc2cc(F)c(Cl)cc21,"ligand displacement, radioligand",cell membranes,Ki,13.1 nM
OC(c1ccc(F)cc1)C(F)(F)CCN1CCC(O)(c2ccc(Cl)cc2)CC1 (racemic),"cell-free assay, radioligand",,Ki,1010 nM
CN(C)[C@@H]1Cc2ccccc2[C@@H](c2ccccc2)C1 (relative stereo),"inositol phosphate, antagonist",,Kb,460 nM
COc1cc2c3c(c1OC)-c1ccccc1CC3NCC2 (centres unmarked),"ligand displacement, radioligand",cell membranes,Ki,925 nM
CCCCCNC(=N)N/N=C/c1c[nH]c2ccc(OC)cc12,cell-free assay,,IC50,127 nM
Cc1nc2n(c(=O)c1CCN(C)CCc1c[nH]c3cc(F)ccc13)CCCC2,"ligand displacement, radioligand",cell membranes,Ki,25.8 nM
CC[C@H](C)[C@H](NC(=O)[C@H](CCCNC(=N)N)NC(=O)[C@H](CC(C)C)NC(=O)[C@@H](N)Cc1ccccc1)C(=O)N[C@@H](CCCNC(=N)N)C(=O)N1CCC[C@H]1C(=O)N[C@@H](CCCCN)C(=O)O,"cell-free assay, radioligand",,Ki,> 10000 nM
